Only some compounds are listed: those with a hit (about 3.7% of all), similar ones and a draw of the others.
KCNQ1 act = potentiators or activators of human KCNQ1 potassium channel. CHO-K1 KCNQ1, thallium flux FluxOR fluorescence; hits give high values. P51787. B-score at 10 µM. 310,000 compounds, 0.35% hits. AID 2648;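 active = fluorescence ratio B-score, a plate-corrected score, at least three library SD, with initial intensity B-score within 5 SD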
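Material: CHO-K1 cells stably expressing KCNQ1. Medium: assay buffer for compound exposure, DMSO matched across wells. Reagent: K+/Tl+ depolarizing stimulus. Compound dosing: single-concentration screen. Times: 37 °C overnight plating, 90-min dark dye load, 20-min compound pretreatment. Technique: FluxOR Tl+ flux fluorescence.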
KCNK9 inh = inhibitors of human KCNK9 two-pore domain potassium channel; HEK293 KCNK9, FluxOR thallium flux fluorescence; hits give low values; B-score at 10 µM; 310,000 compounds, 1.2% hits;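 active = ratio B-score over 3 SD below the library mean, with starting fluorescence within 5 SD of its mean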;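 note: negative B-score means less thallium flux so channel inhibition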
KCNQ1 block = inhibitors of human KCNQ1 potassium channel; P51787; CHO-K1 KCNQ1, FluxOR thallium flux fluorescence; hits give high values; B-score at 10 µM; 310,000 compounds, 1.3% hits;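 active = compounds whose thallium flux B-score, printed positive for inhibition, exceeds three library SD while starting fluorescence stays within three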;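 note: channel opened by potassium depolarization with thallium stimulus after 20 min compound exposure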
Kir21 block = blocks the mouse Kir2.1 inward-rectifier potassium channel; P35561; 310,000 compounds, 0.85% hits; HEK293-Kir2.1, FluxOR thallium flux fluorescence; hits give low values; B-score at 10 µM; AID 1672;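 active = fluorescence ratio B-score at or below minus 3 SD of library scores, with starting-brightness B-score within 2 SD, cut at about -4.2 in these data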;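 note: channel flux triggered by added potassium and thallium sulfate stimulus; B-score of peak minus minimum fluorescence over baseline after thallium stimulus; more negative B-score means stronger Kir2.1 block with less thallium influx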
hERG rescue = hERG (human) protection from proarrhythmic block; CHO-hERG, FluxOR thallium flux, dofetilide IC70 present; 310,000 compounds, 0.51% hits; activation (rescue from dofetilide block), less the hit threshold, % at 10 µM; Q12809;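 active = activation above the mean of controls blocked by dofetilide plus 5 SD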;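 note: thallium influx through hERG after potassium depolarization seen as dye fluorescence rise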
KCNK3 inh = human KCNK3 channel inhibition, primary screen; B-score at 10 µM; AID 602410; CHO-KCNK3 thallium flux, FluxOR fluorescence; hits give low values; O14649; 340,000 compounds, 0.84% hits;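 active = B-score under library mean minus 4 SD, starting fluorescence ratio at most library mean plus 5 SD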;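 note: more negative B-score means stronger inhibition of thallium flux through KCNK3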
Target sequence (O14649 whole entry, looked up): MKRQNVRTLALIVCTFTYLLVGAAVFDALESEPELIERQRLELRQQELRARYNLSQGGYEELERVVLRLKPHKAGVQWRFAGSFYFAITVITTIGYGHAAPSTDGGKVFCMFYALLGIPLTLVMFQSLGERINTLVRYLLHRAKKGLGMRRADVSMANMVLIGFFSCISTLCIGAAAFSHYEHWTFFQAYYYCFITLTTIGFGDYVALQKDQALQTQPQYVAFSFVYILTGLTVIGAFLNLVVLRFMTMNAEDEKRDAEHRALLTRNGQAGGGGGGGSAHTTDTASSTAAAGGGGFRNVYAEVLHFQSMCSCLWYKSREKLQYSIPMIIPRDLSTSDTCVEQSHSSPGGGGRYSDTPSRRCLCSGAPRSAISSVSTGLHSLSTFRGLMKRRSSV
KCNK9 block conf = confirmation of human KCNK9 potassium channel inhibitors. shares compounds with KCNK9 inh. HEK293 KCNK9 cells, FluxOR thallium flux fluorescence. inhibition, % at 10 µM. 4,900 compounds, 43% hits. AID 492992;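 active = thallium signal inhibited by more than 5 SD of the compound-free buffer control wells, on both duplicate plates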;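 note: 0% = assay buffer control wells without compound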
Kir21 sel = selectivity of KCNK9 modulators against mouse Kir2.1 | shares compounds with KCNK9 inh | Kir2.1 cells, FluxOR thallium flux fluorescence | inhibition, % at 10 µM | 4,900 compounds, 4% hits;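 active = thallium signal drop more than 5 SD beyond the mean of the no-compound control wells, seen in both duplicate plates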;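 note: signal is fluorescence rise after thallium addition divided by baseline fluorescence; plate controls were assay buffer only for no effect and full block by chlorpromazine control for full effect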
HEK293 Tl ctr = non-induced cell nonspecific activity of KCNK9 modulators | shares compounds with KCNK9 inh | non-induced KCNK9-HEK293, FluxOR thallium flux | inhibition, % at 10 µM | 4,900 compounds, 40% hits | AID 492997;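 active = thallium signal drop beyond 5 SD of the untreated control mean, on both duplicate plates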;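 note: plate controls were buffer only IC0 wells for no effect and SID17386958 at its maximal inhibitory level for full effect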
Numbers without * were called inactive; i = inactive; . = no result shown.

SMILES	KCNQ1 act	KCNK9 inh	KCNQ1 block	Kir21 block	hERG rescue	KCNK3 inh	KCNK9 block conf	Kir21 sel	HEK293 Tl ctr
Cc1ccc(-c2ccc(C(=O)Nc3ccccc3)o2)c2ccccc12	i	i	6*	0.9	-17.0	i	i	i	i
O=C(COc1ccccc1)Nc1ccccc1N1CCN(c2ccc(F)cc2)CC1	i	-8.64*	i	-0.28	-2.5	i	i	i	27.5%*
CSc1ccc(CN(C)CC(=O)NC(=O)NC(C)(C)C)cc1	i	i	i	-1.18	-9.5	i	i	i	i
Cc1cc(C)n2nc(C(=O)OCC(=O)NNC(=O)c3ccccc3)nc2n1	.	.	.	.	.	i	.	.	.
Cc1cc(C)c(O)c(-c2n[nH]c3c2C(c2cccc(O)c2)N(Cc2ccco2)C3=O)c1 (stereo not drawn)	i	-11.5*	i	1.42	-8.8	i	57.5%*	i	41.0%*
O=C(Nc1cccc(-c2nc3ncccc3o2)c1)c1cc2ccccc2o1	i	-8.26*	i	0.89	-21.7	i	66.5%*	i	i
CC(=O)c1cccc(S(=O)(=O)NCCC(=O)NC2CCCCCC2)c1	.	.	.	.	.	i	.	.	.
CCOc1ccc(NC(=O)CN2C(=O)NC(C)(c3ccc4c(c3)OCCCO4)C2=O)cc1OCC (stereo not drawn)	.	.	.	.	.	i	.	.	.
O=C(Nc1ccccc1Cl)c1cccc(COc2cc(Cl)ccc2Cl)c1	i	-10.9*	i	-0.54	-3.9	i	30.0%*	i	i
COc1ccc(CCNC(=O)CSc2nc(-c3ccco3)cc(C(F)(F)F)n2)cc1	i	i	i	-1.19	-2.1	i	.	.	.
Cc1ccc(C(=O)Nc2cc([N+](=O)[O-])ccc2C)cc1	i	i	i	-1.21	-9.2	i	.	.	.
Cc1ccc(C(c2nnnn2C(C)(C)C)N(Cc2ccco2)Cc2cccs2)cc1 (stereo not drawn)	i	-17.2*	i	1.14	-7.5	i	65.5%*	i	30.5%*
COc1ccc(CN2CCCC(C(=O)c3ccc(SC)cc3)C2)cc1Cn1cccn1 (stereo not drawn)	i	i	i	-1.77	-16.1	i	i	i	i
CCC(=O)N(CCC(c1ccco1)C(C)C)Cc1ccccc1 (stereo not drawn)	i	-10.6*	i	-6.11*	-15.7	i	i	i	33.5%*
CCOc1cccc(CNc2ccc(O)cc2)c1OCc1ccc(Cl)cc1Cl	i	i	i	-0.05	-1.9	i	.	.	.
CCN(CC)S(=O)(=O)c1ccc2[nH]c(=O)cc(C(=O)Nc3ccccc3N3CCCC3)c2c1	i	i	i	-0.8	-9.8	i	.	.	.
COc1ccc(NS(=O)(=O)c2ccc(O)c(C(=O)OCC(=O)NC(C)C3CC4CCC3C4)c2)cc1 (stereo not drawn)	i	i	i	0.01	-8.8	i	.	.	.
COc1cc(/C=C(/C#N)C(=O)NCc2ccccc2)cc(OC)c1OC	i	i	i	0.12	-7.7	i	.	.	.
COc1cc(-c2nc3cc(C)ccn3c2NC2CCCCC2)ccc1-c1ccc(C(C)=O)cc1	i	-9.27*	i	-0.7	-20.2	i	48.5%*	i	i
CC(CCc1ccccc1)NC(=O)CSc1ccccn1 (stereo not drawn)	i	i	i	-3.09	-7.7	i	.	.	.
CC1Cc2ccccc2N1C(=O)/C=C/c1cccc(F)c1 (stereo not drawn)	i	i	i	1.32	-19.3	i	i	i	i
O=C(NCc1ccccc1)c1onc(CSc2ccc(Cl)cc2)c1C(=O)NCc1ccccc1	i	i	i	-0.02	-1.1	i	.	.	.
Cc1cccn2cc(CCNC(=O)Cc3cccs3)nc12	i	i	i	-0.11	-9.2	i	.	.	.
c1ccc(CC2CCN(Cc3ccccn3)CC2)cc1	i	i	i	0.92	-8.0	i	.	.	.
Cc1cc(C)cc(C(=O)NC(CC(N)=O)c2ccc(N3CCC(Cc4ccccc4)CC3)c([N+](=O)[O-])c2)c1 (stereo not drawn)	i	-12.8*	i	-0.78	-4.6	i	53.0%*	i	36.0%*
SMILES	KCNQ1 act	KCNK9 inh	KCNQ1 block	Kir21 block	hERG rescue	KCNK3 inh	KCNK9 block conf	Kir21 sel	HEK293 Tl ctr
C=C1CC(Cn2cc(Br)c(=O)[nH]c2=O)(c2ccc(-c3ccccc3)cc2)OC1=O (stereo not drawn)	.	.	.	.	.	i	.	.	.
CN(C(=O)COc1ccc(Cl)cc1Cl)c1nnc(C23CC4CC(CC(C4)C2)C3)s1	i	i	i	0.43	-7.3	i	i	i	i
O=C(Nc1nc(-c2cc(Cl)sc2Cl)cs1)c1cccs1	i	-8.95*	i	0.94	-12.7	-11.7*	50.5%*	i	i
CCOc1cc(/C=N/O)cc(Br)c1OCC(=O)NCc1ccccc1	i	i	i	-1.23	-3.3	i	.	.	.
Cc1ccc2c(c1)N(CC(=O)NCCc1ccccc1)C(=O)c1cccnc1O2	i	i	i	-1.55	-10.7	i	i	i	i
CCOC(=O)c1cc(C)sc1NC(=O)CSc1nnnn1C	i	i	i	1.71	-5.8	i	.	.	.
Cc1ccc(-c2nc(C(=O)NCC3CCCO3)cc3c2[nH]c2ccccc23)cc1 (stereo not drawn)	i	-16.7*	12*	-1.24	-37.6	i	65.0%*	i	33.0%*
COCCOc1ccc(C(F)(F)F)cc1NC(=O)COC(=O)c1ccc(N2CCCC2=O)cc1	.	.	.	.	.	i	.	.	.
Oc1ccc(N=Nc2ccc3c(c2)OCCO3)c2ncccc12	15*	i	i	1.14	29.5*	i	i	i	i
O=C(N/N=C\c1cc([N+](=O)[O-])ccc1N1CCCC1)c1ccccn1	i	i	i	0.38	-4.8	i	.	.	.
O=[N+]([O-])c1cccc(COc2ccccc2CN2CCOCC2)c1	.	.	.	.	.	i	.	.	.
Cc1ccc(S(=O)(=O)Cn2nnnc2CN(Cc2ccco2)Cc2cccs2)cc1	i	i	i	-0.74	-6.8	i	.	.	.
Cc1cccc(N=C2NC(=O)c3cc([N+](=O)[O-])ccc32)c1	i	i	i	-0.31	-7.7	i	.	.	.
O=C(Nc1nc2ccccc2[nH]1)c1ccccc1[N+](=O)[O-]	i	i	i	-0.43	-6.1	i	.	.	.

Screening results from PubChem BioAssay.
